Key:
HT-29 human cancer cells = assay: In vivo hollow fiber assay, HT-29; design: species or system human cells in host mice; conditions: HT29, ip administration, 0.5 to 10 mg per kg per day for four days
Method in brief: (§1)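 Murine hollow fiber model following an NCI procedure, with human cancer cells (HT-29, LNCaP, MCF-7) held in fibers. Test compound given ip at 0.5 to 10 mg/kg per day for four days, in 5% EtOH plus 5% Tween 80 in physiologic saline. Paclitaxel positive control at 2.0 mg/kg per day for four days.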

[1] = Body weight of host mice in the hollow fiber assay; assay type: in vivo; conditions: highest two doses (10 and 5 mg/kg/day), ip, over the course of the study
Method in brief: as §1

[2] = test system: LNCaP (hormone-dependent human prostate cancer); assay: In vivo hollow fiber assay, LNCaP; design: species or system human cells in host mice; conditions: ip administration, 0.5 to 10 mg per kg per day for four days
Method in brief: as §1

[3] = test system: MCF-7 (human breast cancer); assay: In vivo hollow fiber assay, MCF-7; design: species or system human cells in host mice; conditions: MCF-7, ip administration, 0.5 to 10 mg per kg per day for four days
Method in brief: as §1

[4] = Stability in solvents at room temperature; assay type: physicochemical; conditions: kept in CDCl3 or deuteriobenzene at room temperature; [2+2] addition
[5] = test system: P-388 lymphocytic murine leukemia; conditions: ref Herz et al., 1981; cited from earlier work
[6] = test system: HT-29 human colon cancer cell line; assay: Cytotoxic activity against the HT-29 cell line; assay type: cell-based; conditions: for Cytotoxicity ED50: HT-29 cells
NF-κB p65 (RelA) subunit = NF-κB p65 (RelA) subunit (Homo sapiens, UniProt Q04206); assay: Enzyme-based ELISA NF-κB; assay type: biochemical
Sequence of NF-κB p65 (RelA) subunit (Q04206 whole entry, species assumed): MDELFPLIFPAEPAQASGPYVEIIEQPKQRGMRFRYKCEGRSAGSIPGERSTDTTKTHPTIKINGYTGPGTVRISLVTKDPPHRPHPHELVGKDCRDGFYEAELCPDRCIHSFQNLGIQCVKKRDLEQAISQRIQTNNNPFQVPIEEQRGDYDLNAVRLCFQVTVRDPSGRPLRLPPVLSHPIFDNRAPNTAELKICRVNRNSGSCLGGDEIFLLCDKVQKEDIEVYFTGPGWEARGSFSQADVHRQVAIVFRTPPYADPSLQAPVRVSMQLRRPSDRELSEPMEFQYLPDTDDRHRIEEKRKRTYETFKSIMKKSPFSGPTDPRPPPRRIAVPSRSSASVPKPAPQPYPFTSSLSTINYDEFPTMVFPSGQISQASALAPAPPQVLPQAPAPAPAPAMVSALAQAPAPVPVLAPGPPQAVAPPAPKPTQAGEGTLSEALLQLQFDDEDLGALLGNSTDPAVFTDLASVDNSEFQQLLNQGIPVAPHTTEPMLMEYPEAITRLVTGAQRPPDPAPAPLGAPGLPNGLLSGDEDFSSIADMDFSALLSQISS

Substance | inhibition of proliferation in hollow fibers (HT-29 human cancer cells) | body weight loss [1] | inhibition of proliferation in hollow fibers [2] | inhibition of proliferation in hollow fibers [3] | stability in solvents [4] | in vivo antitumor activity [5] | Cytotoxicity ED50 [6] [µM] | NF-κB Inhibition ED50 (NF-κB p65 (RelA) subunit) [µM] | change of potency of the inhibitory effect on HT-29 cells relative to compound 3 ([6]; tiglate instead of methacrylate on C-8)
13-acetoxyrolandrolide [Compound 3] | no inhibition of proliferation was observed | up to 20% | no inhibition of proliferation was observed | no inhibition of proliferation was observed | partially transformed to compound 6 | weak | 0.16 | 7.1 | –
2-epi-glaucolide E [Compound 5] | – | – | – | – | – | – | 9.4 | > 10 | –
2α,13-diacetoxy-4α-hydroxy-8α-methacryloyloxybourbonen-12,6α-olide [Compound 6] | – | – | – | – | – | – | – | 2.8 | –
8-desacyl-13-acetoxyrolandrolide-8-O-tiglate [Compound 4] | – | – | – | – | – | – | 1.5 | – | decreased around ten times

— PMC2847506 (Phytochemistry, 2010)
